Compound activity as filed in PubChem BioAssay.
Shown are actives, neighbours in structure and some others; about 3.7% of the full set was active somewhere.
KCNK9 inh: inhibitors of human KCNK9 two-pore domain potassium channel; Q9NPC2; B-score at 10 µM; HEK293 KCNK9, FluxOR thallium flux fluorescence; stronger effect = lower value; AID 488922; 1.2% of 310,000 active;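 active = ratio B-score over 3 SD below the library mean, with starting fluorescence within 5 SD of its mean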;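 also: negative B-score means less thallium flux so channel inhibition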
KCNQ1 act: potentiators or activators of human KCNQ1 potassium channel; P51787; CHO-K1 KCNQ1, thallium flux FluxOR fluorescence; stronger effect = higher value; B-score at 10 µM; 0.35% of 310,000 active;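 active = fluorescence ratio B-score, a plate-corrected score, at least three library SD, with initial intensity B-score within 5 SD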
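Medium – assay buffer, equal DMSO in all wells · Material – CHO-K1 cell line with stable KCNQ1 potassium channel expression · Signal – kinetic FluxOR thallium fluorescence, 10-s 1-Hz baseline, 110-s post-stimulus read · Compound – single concentration per compound, DMSO matched to controls · Schedule – 37 °C overnight plating, 90-min dark dye load, 20-min compound pretreatment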
KCNK3 inh: human KCNK3 channel inhibition, primary screen | O14649 | CHO-KCNK3 thallium flux, FluxOR fluorescence; stronger effect = lower value | B-score at 10 µM | 0.84% of 340,000 active;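 active = B-score under library mean minus 4 SD, starting fluorescence ratio at most library mean plus 5 SD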;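 also: more negative B-score means stronger inhibition of thallium flux through KCNK3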
hERG rescue: hERG (human) protection from proarrhythmic block | activation (rescue from dofetilide block), less the hit threshold, % at 10 µM | Q12809 | CHO-hERG, FluxOR thallium flux, dofetilide IC70 present | 0.51% of 310,000 active;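 active = activation above the mean of controls blocked by dofetilide plus 5 SD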;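 also: thallium influx through hERG after potassium depolarization seen as dye fluorescence rise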
KCNQ1 inh: human KCNQ1 channel inhibition; 1.3% of 310,000 active; B-score at 10 µM; AID 2642; CHO-K1 KCNQ1, FluxOR thallium flux fluorescence; stronger effect = higher value;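 active = compounds whose thallium flux B-score, printed positive for inhibition, exceeds three library SD while starting fluorescence stays within three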;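 also: channel opened by potassium depolarization with thallium stimulus after 20 min compound exposure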
Kir21 inh: Kir2.1 (mouse) channel inhibition; AID 1672; 0.85% of 310,000 active; P35561; HEK293-Kir2.1, FluxOR thallium flux fluorescence; stronger effect = lower value; B-score at 10 µM;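 active = fluorescence ratio B-score at or below minus 3 SD of library scores, with starting-brightness B-score within 2 SD, cut at about -4.2 in these data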;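 also: channel flux triggered by added potassium and thallium sulfate stimulus; B-score of peak minus minimum fluorescence over baseline after thallium stimulus; more negative B-score means stronger Kir2.1 block with less thallium influx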
Target sequence (P35561 whole entry, looked up): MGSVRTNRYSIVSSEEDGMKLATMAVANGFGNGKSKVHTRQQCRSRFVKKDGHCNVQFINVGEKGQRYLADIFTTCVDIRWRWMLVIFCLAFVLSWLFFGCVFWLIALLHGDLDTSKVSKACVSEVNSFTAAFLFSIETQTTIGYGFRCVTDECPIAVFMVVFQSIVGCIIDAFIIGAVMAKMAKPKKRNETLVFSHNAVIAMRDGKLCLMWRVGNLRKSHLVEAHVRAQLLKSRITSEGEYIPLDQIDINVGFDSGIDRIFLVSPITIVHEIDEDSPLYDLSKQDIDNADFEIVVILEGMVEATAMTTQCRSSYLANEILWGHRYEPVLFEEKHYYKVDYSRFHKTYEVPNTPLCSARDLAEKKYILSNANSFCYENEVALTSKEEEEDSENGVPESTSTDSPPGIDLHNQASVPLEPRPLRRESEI
KCNQ1 block val: reconfirmed blocker of the human KCNQ1 potassium channel | shares compounds with KCNQ1 inh | KCNQ1 cell line, FluxOR thallium flux fluorescence | inhibition, % at 10 µM | 93% of 1,600 active | AID 588353;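 active = primary screen active, with duplicate mean exceeding buffer control mean plus 3 SD of buffer wells, cut at about 28% in these data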;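 also: 0% = buffer control ratio and 100% = XE991 inhibitor control ratio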
CHO KCNQ1 ctr: activity in parental CHO cells lacking KCNQ1. shares compounds with KCNQ1 inh. parental CHO-K1, FluxOR thallium flux fluorescence ratio; stronger effect = lower value; zero means no signal rise above baseline. fluorescence ratio (Tl flux) at 10 µM. 21% of 1,600 active. AID 588366;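 active = mean of duplicate thallium-flux fluorescence ratios in parental host cells more than 5 SD below the buffer control mean, cut at about 0.38 in these data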;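 also: ratio is peak minus minimum fluorescence divided by baseline fluorescence; actives read low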
KCNQ1 APC inh: confirmation of human KCNQ1 potassium channel inhibitors by electrophysiology. shares compounds with KCNQ1 inh. calls only at 10 µM. 20% of 490 active. KCNQ1-CHO cells, automated patch clamp current;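 active = KCNQ1 current drop exceeding 3 SD of negative control wells, seen in both duplicate runs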;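 also: steady state current during a 2 s step from -80 to +40 mV; negative values mean current inhibition and positive values mean potentiation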
KCNQ2 spec: selectivity of KCNQ1 inhibitors: inhibition of rat KCNQ2 channel; shares compounds with KCNQ1 inh; inhibition, % at 10 µM; 71% of 1,600 active; KCNQ2 cells, FluxOR thallium flux fluorescence;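 active = mean percent inhibition of the KCNQ2 thallium signal more than 5 SD above the buffer-only control wells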;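 also: KCNQ2 expressed in CHO cells; 0% = buffer control wells and 100% = XE-991 inhibitor control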
KCNQ1 KCNE1 spec: selectivity of KCNQ1 inhibitors: inhibition of human KCNQ1/KCNE1 channel. KCNQ1/KCNE1 cells, FluxOR thallium flux fluorescence. 77% of 1,600 active. shares compounds with KCNQ1 inh. inhibition, % at 10 µM;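 active = mean percent inhibition of duplicate wells above the buffer-only control mean plus 3 SD of those controls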;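 also: 0% = buffer only wells and 100% = XE-991 inhibitor control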
* hit, by the source's call; i = inactive; . = no result given; + = active, no number.

SMILES	KCNK9 inh	KCNQ1 act	KCNK3 inh	hERG rescue	KCNQ1 inh	Kir21 inh	KCNQ1 block val	CHO KCNQ1 ctr	KCNQ2 spec	KCNQ1 KCNE1 spec	others
Cc1ccccc1OCC(O)CN(Cc1ccccc1O)C1CCCCC1 (stereo unspecified)	i	i	i	-15	12*	-0.09	90*	0.41	120%*	140%*	KCNQ1 APC inh=+
COc1cccc(OCc2cc(C(=O)N3CCC(c4ccncc4)CC3)no2)c1	i	i	i	-13	8*	-0.02	111*	0.48	135%*	98%*	KCNQ1 APC inh=i
O=C(c1ccccc1)c1sc(N2CCCCCC2)nc1-c1ccccc1	i	i	i	-2	7*	0.63	124*	0.43	123%*	+	KCNQ1 APC inh=i
O=C(O)C1=C[C@@H](C2CCCCC2)C[C@@H](OCc2ccc(CO)cc2)O1	i	i	i	-5	i	0.15	.	.	.	.
O=C(NCc1ccccc1)c1cccc2c1C(=O)c1ccc(/C=C/c3ccccc3)cc1S2(=O)=O	.	.	i	.	.	.	.	.	.	.
O=C(Nc1ccccc1N1CCCCC1)C1CCN(S(=O)(=O)c2cccc(C(F)(F)F)c2)CC1	i	i	i	-9	6*	-0.72	62*	0.47	110%*	48%*
O=C(CCC1CCCC1)Nc1cc(C(F)(F)F)ccc1N1CCOCC1	i	i	i	-11	i	-0.04	.	.	.	.
O=C(Nc1ccc(-c2nnc3n2CCCCC3)cc1)c1cc2ccccc2o1	i	i	i	-26	i	0.54	.	.	.	.
C=CCNC(=S)Nc1ccc(OC(F)F)c(Cl)c1	i	i	i	-13	9*	-0.18	0	0.53	61%*	i
S=C(NCc1ccco1)Nc1ccc(Cl)c(Cl)c1	i	i	i	-18	8*	0.49	42*	0.57	i	52%*
O=C(O)/C=C/c1cn(-c2ncc(C(F)(F)F)cc2Cl)c2ccccc12	i	i	i	4	i	1.2	.	.	.	.
NCCC(=O)N1c2ccccc2Sc2ccc(Cl)cc21	i	i	i	-8	7*	-4.8*	72*	0.47	i	62%*
COc1ccccc1Oc1ccc(Oc2ccccc2OC)cc1	i	i	i	-8	7*	0.96	126*	0.36*	125%*	108%*
CCn1c(C(=O)N2CCCC(C(=O)NCCc3ccc(C)cc3)C2)cc2sccc21 (stereo unspecified)	.	.	i	.	.	.	.	.	.	.
Cc1cc2c(cc1C)N(Cc1ccc(Cl)cc1)C1=NCCCN12	i	i	i	-16	7*	-2.2	91*	0.41	105%*	98%*	KCNQ1 APC inh=+
O=C(CSc1nc2ccccc2c(=O)n1Cc1ccco1)NCc1ccccc1	i	i	i	-9	i	0.61	.	.	.	.
Cn1c(CCCOc2ccc(Cl)cc2Cl)nnc1SCC(=O)Nc1cccc(F)c1	i	i	i	-7	i	-0.77	.	.	.	.
CCN(C[C@H]1N[C@@](Cc2ccccc2)(C(=O)OC)[C@H]2C(=O)N(Cc3ccccc3)C(=O)[C@@H]12)S(=O)(=O)c1ccc(C(C)(C)C)cc1	.	.	i	.	.	.	.	.	.	.
Fc1ccccc1CN1CCCN(C(=S)Nc2cccc(Cl)c2)C1	i	i	i	-8	7*	-0.01	47*	0.48	73%*	i
CC1CCC(NC(=O)C2CCN(c3c4c(nc5ncnn35)CCC4)CC2)CC1 (stereo unspecified)	i	i	i	-13	i	1.1	.	.	.	.
COc1ccc(N(CC(=O)Nc2cccnc2)S(=O)(=O)c2ccccc2)cc1Cl	i	i	i	-10	i	-0.32	.	.	.	.
CCCc1nn(-c2ccccc2)c2c1C(c1cccs1)C(C#N)=C(N)O2 (stereo unspecified)	i	i	i	-4	7*	0.35	0	0.41	i	i
O=S(=O)(NCCNc1ncc(C(F)(F)F)cc1Cl)C(F)(F)F	i	i	i	-14	6*	-0.02	40*	0.47	i	i
Cc1ccc2c(CN(C)Cc3ccc(Cl)cc3Cl)cc(=O)oc2c1	i	i	i	-10	i	0.1	.	.	.	.
COc1cc(CNCc2cc(OC)c(OC)c(OC)c2)cc(OC)c1	i	i	i	-4	i	-0.82	.	.	.	.
SMILES	KCNK9 inh	KCNQ1 act	KCNK3 inh	hERG rescue	KCNQ1 inh	Kir21 inh	KCNQ1 block val	CHO KCNQ1 ctr	KCNQ2 spec	KCNQ1 KCNE1 spec	others
CC(C)(C)NC(=O)NC(=O)CN1CCN(c2cccc(Cl)c2)CC1	i	i	i	-6	i	0.89	.	.	.	.
CN(C)CCCN(C(=O)CCc1ccccc1)c1nc2c(F)cccc2s1	i	i	i	-13	i	-2	.	.	.	.
CC(C)(C)c1cc(N)n2nc(C(C)(C)C)cc2n1	i	i	i	-4	11*	0.94	96*	0.46	i	122%*	KCNQ1 APC inh=+
CC(C)(C)c1ccc(C(CC(=O)O)NC(=O)Cc2ccc(F)cc2)cc1 (stereo unspecified)	i	i	.	-3	i	2.1	.	.	.	.
Cc1c(C#N)c2ccccc2n1CC(=O)O	i	i	i	-10	i	-0.13	.	.	.	.
COc1ccc(N(CC(=O)NC2CC3CCC2C3)S(=O)(=O)c2ccccc2)cc1Cl (stereo unspecified)	i	i	i	-1	7*	0.54	114*	0.42	i	126%*	KCNQ1 APC inh=+
O=C(CSC1=NS(=O)(=O)c2ccccc21)Nc1ccccc1	i	i	i	-24	7*	-0.22	78*	0.4	85%*	122%*
COCCN(CCOC)c1nc(-c2ccccc2)nc2ccccc12	i	i	i	-22	i	-0.08	.	.	.	.
Cc1ccc(N2C(=O)c3ccccc3C2C(=O)c2ccc(C)c(C)c2O)cc1 (stereo unspecified)	i	i	i	-6	7*	1.9	90*	0.37*	103%*	74%*
CCCOc1ccc(Br)cc1CSC(=N)N	i	i	i	-16	9*	-8.2*	100*	0.46	78%*	46%*	KCNQ1 APC inh=+
